Measured values reported in ChEMBL document CHEMBL1129493 (J Med Chem, 1996).
Converted amounts (≈) assume the structure as drawn. The source made the active and inactive calls.

Assays:
[1] = system: Candida albicans; experiment: Minimum inhibitory concentration evaluated against Candida albicans; type: functional
[2] = biological target: T1, Dihydrofolate reductase (Candida albicans, UniProt P22906); experiment: Inhibition of Dihydrofolate reductase enzyme from Candida albicans
T1 sequence (P22906 whole entry): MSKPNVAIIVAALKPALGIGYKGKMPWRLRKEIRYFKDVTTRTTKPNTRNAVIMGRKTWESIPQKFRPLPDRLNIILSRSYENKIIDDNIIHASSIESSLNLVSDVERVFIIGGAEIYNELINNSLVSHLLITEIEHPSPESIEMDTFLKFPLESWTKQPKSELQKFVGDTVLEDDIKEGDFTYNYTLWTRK

[3] = biological target: T2, Dihydrofolate reductase (Homo sapiens, UniProt P00374); experiment: Inhibition of human recombinant Dihydrofolate reductase enzyme
T2 sequence (P00374 whole entry): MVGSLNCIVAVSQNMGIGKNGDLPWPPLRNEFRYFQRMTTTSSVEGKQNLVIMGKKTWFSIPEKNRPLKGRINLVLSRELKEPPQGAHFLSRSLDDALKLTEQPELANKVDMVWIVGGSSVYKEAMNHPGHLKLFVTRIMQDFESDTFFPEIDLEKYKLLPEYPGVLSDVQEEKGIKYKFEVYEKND

[4] = system: HCT-8; experiment: Activity was evaluated against HCT-8 tumor cells; type: functional, cell-based; details: Homo sapiens
How it was run: (§1)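 Cytotoxicity was read by MTT dye reduction for suspension cultures or sulforhodamine B for monolayer cultures. For reversal of multidrug resistance, reserpine was added as reversing agent ([…] as printed).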

[5] = species on record: Mus musculus
[6] = system: 143B; experiment: Cytotoxic Activity was evaluated against 143B (TK-) tumor cells; type: functional, cell-based; details: Homo sapiens; how it was run: as §1
[7] = system: A549; experiment: Cytotoxic activity evaluated against A549 tumor cells; details: Homo sapiens
[8] = Relative concentration of compound in brain compared to concentration in plasma (0.4 ug/mL) at the time of tissue collection from mice; relative concentration; type: ADME, organism-based; details: mouse, read-out: Activity
[9] = Cytotoxic activity was evaluated against Daoy tumor cells; type: functional, cell-based; details: Homo sapiens; how it was run: as §1
[10] = system: D54 cell line; experiment: Cytotoxic Activity was evaluated against D54 tumor cells; type: functional, cell-based; details: Homo sapiens; how it was run: as §1
[11] = system: NCI-H460; experiment: Cytotoxic Activity was evaluated against H460 tumor cells; type: functional, cell-based; details: Homo sapiens; how it was run: as §1
[12] = Cytotoxic activity was evaluated against L tumor cells; type: functional, cell-based; details: Mus musculus; how it was run: as §1
[13] = system: Mus musculus; experiment: Effect on life span of mice with intracranially implanted P388 Leukemic cells at 10 mg/kg by subcutaneous injection; type: functional
How it was run: (§2)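 CDF-1 female mice (18–20 g, 5 or 8/group); P388 leukemia, maintained by in vivo serial passage, implanted intracranially at 1 × 10^5 cells. Treatment started 24 h later; test agents suspended in 0.5% carboxymethyl cellulose plus 1% Tween 80, given sc or ip qd × 10. Read-out was percent increase in life span versus controls.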

[14] = system: Mus musculus; experiment: Effect on life span of mice with intraperitoneally implanted P388 Leukemic cells at 10 mg/kg by subcutaneous injection; type: functional
How it was run: (§3)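 CDF-1 female mice (18–20 g, 5 or 8/group); P388 or P388/ADR cells implanted ip at 1 × 10^6 cells. Dosing began 24 h later; agents suspended in 0.5% carboxymethyl cellulose plus 1% Tween 80, given sc or ip qd × 10. Read-out was percent increase in life span.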

[15] = system: Mus musculus; experiment: Effect on life span of mice with intraperitoneally implanted P388/ADR Leukemic cells at 10 mg/kg by subcutaneous injection; type: functional; how it was run: as §3
[16] = species on record: Mus musculus; experiment: Effect on Pneumocystis carinii pneumonia in SCID mice in the presence of leucovorin; type: functional
How it was run: (§4)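 SCID mice (10-11/group) were dosed prophylactically once daily from day 1 postinfection, 42 doses. Test drug in D5W was given ip, then leucovorin 12 mg/kg sc 30 min later. Trimethoprim 50 mg/kg plus sulfamethoxazole 250 mg/kg was given orally, and controls received D5W ip and sc. Lung impression smears were taken 24 h after the last dose and stained by immunofluorescence. Infection was scored 0-4 semilogarithmically, reported as mean ± SEM and as infected/total mice.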

[17] = species on record: Mus musculus; experiment: Number of mice infected to that of total number of mice (2/11); type: functional, organism-based
[18] = species on record: Mus musculus; experiment: Effect on Candida albicans nephritis and Meningitis in Immunosuppressed Mice brain; type: functional
How it was run: (§5)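 Immunosuppressed CD-1 female mice (10/group) given cyclophosphamide ip, 160 and 40 mg/kg on days -4 and -1; C. albicans 5 × 10^4 cfu/mouse iv via lateral tail vein. Sc dosing of 20 or 50 mg/kg in sesame oil at 3, 7, 24, 30 h post-inoculation; sulfamethoxazole 200 mg/kg ip in D5W given 1 h before each dose. Kidney and brain cultured at 48 h; log cfu/g tissue.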

[19] = species on record: Mus musculus; experiment: Effect on Candida albicans nephritis and Meningitis in Immunosuppressed Mice brain in the presence of SMX; type: functional
How it was run: (§6)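 Immunosuppressed CD-1 female mice (10/group; cyclophosphamide 160 and 40 mg/kg ip on days -4 and -1) inoculated iv via lateral tail vein with 5 × 10^4 cfu C. albicans. Compound sc in 0.1 mL sesame oil (20 or 50 mg/kg) at 3, 7, 24, 30 h; sulfamethoxazole 200 mg/kg ip in D5W 1 h before each dose. Kidney and brain cultured at 48 h; log cfu/g tissue, duplicate or single experiments.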

[20] = species on record: Mus musculus; experiment: Effect on Candida albicans nephritis and Meningitis in Immunosuppressed Mice kidney; type: functional; how it was run: as §5
[21] = species on record: Mus musculus; experiment: Effect on Candida albicans nephritis and Meningitis in Immunosuppressed Mice kidney in the presence of SMX; type: functional; how it was run: as §6
[22] = system: P388; experiment: Cytotoxic activity was evaluated against P388D1 tumor cells; type: functional, cell-based; details: Mus musculus; how it was run: as §1
[23] = system: U373 MG; experiment: Cytotoxic activity was evaluated against U373MG tumor cells; type: functional, cell-based, U-373MG ATCC; details: Homo sapiens; how it was run: as §1
[24] = system: U-87 MG; experiment: Cytotoxic activity was evaluated against U87MG tumor cells; type: functional, cell-based, U-87MG ATCC; details: Homo sapiens; how it was run: as §1
[25] = system: Vero; experiment: Cytotoxic Activity was evaluated against Vero tumor cells; type: functional, cell-based; details: Chlorocebus sabaeus; how it was run: as §1
[26] = Tissue distribution of the in rat lung relative to plasma concentration of 1 mg/kg; relative concentration
[27] = Tissue distribution of the in rat brain relative to plasma concentration of 1 mg/kg; relative concentration
[28] = system: HCT-8; experiment: Cytotoxic Activity was evaluated against HCT-8 tumor cells; type: functional, cell-based; details: Homo sapiens; how it was run: as §1
[29] = system: Mus musculus; experiment: Effect on life span of mice with intracranially implanted P388 Leukemic cells; type: functional; how it was run: as §2
[30] = system: Mus musculus; experiment: Effect on life span of mice with intraperitoneally implanted P388 Leukemic cells; type: functional; how it was run: as §3
[31] = system: Mus musculus; experiment: Effect on life span of mice with intraperitoneally implanted P388/ADR Leukemic cells; type: functional; how it was run: as §3
[32] = species on record: Mus musculus; experiment: Effect on Pneumocystis carinii pneumonia in SCID mice in presence of leucovorin; type: functional; how it was run: as §4
[33] = species on record: Mus musculus; experiment: Number of mice infected to that of total number of mice ([…]/[…]); type: functional, organism-based

Compound | MIC [1] | Ki [2] | Ki [3] | IC50 [4] | also measured
Cn1ccc2c3c(N)nc(N)nc3ccc21 | 1.6 µg/mL (≈ 7.5 µM) | 25 nM | 0.23 nM | 580 nM | 
CCc1cc2c3c(N)nc(N)nc3ccc2n1CC | 0.2 µg/mL (≈ 0.783 µM) | 0.33 nM | 0.01 nM | 0.59 nM | 
COc1cc(Cc2cnc(N)nc2N)cc(OC)c1OC |  |  |  |  | No. of mice infected /total [5]: Partially active
CCc1cc2c3c(N)nc(N)nc3ccc2n1C | 0.1 µg/mL (≈ 0.414 µM) | 1.3 nM | 0.029 nM | 8 nM | 
CC(C)n1c(C(C)(C)C)cc2c3c(N)nc(N)nc3ccc21 | 0.05 µg/mL (≈ 0.168 µM) | < 0.06 nM | 0.0002 nM | 1.3 nM | 
CCC(CC)n1c(C)cc2c3c(N)nc(N)nc3ccc21 | 0.025 µg/mL (≈ 0.0882 µM) | 0.03 nM | 0.0003 nM | 0.74 nM | IC50 [6]: 0.8 nM; IC50 [7]: 0.4 nM; Kp [8]: 10; IC50 [9]: 2.3 nM; IC50 [10]: 4.6 nM; IC50 [11]: 0.5 nM; IC50 [12]: 0.6 nM; Increase in life-span [13]: 50%; Increase in life-span [14]: 80%; Increase in life-span [15]: 20%; Infection score [16]: 0.18; No. of mice infected /total [17]: Number of mice infected to that of total number of mice (2/[…]); Log cfu/g of tissue [18]: 3.6; Log cfu/g of tissue [19]: 3.4; Log cfu/g of tissue [20]: 3.4; Log cfu/g of tissue [21]: 2.5; IC50 [22]: 0.12 nM; IC50 [23]: 2.3 nM; IC50 [24]: 2.1 nM; IC50 [25]: 1 nM
Cc1nc(N)nc(N)c1-c1ccc(Cl)c(Cl)c1 [METOPRINE] |  |  |  |  | Kp [26]: 31; Kp [27]: 6.5
Nc1nc(N)c2c(ccc3[nH]ccc32)n1 | 0.8 µg/mL (≈ 4.02 µM) | 23 nM | 1 nM | 1450 nM | 
CCn1c(C(C)C)cc2c3c(N)nc(N)nc3ccc21 | 0.1 µg/mL (≈ 0.371 µM) | 0.33 nM | < 0.002 nM | 1.4 nM | 
Cc1cc2c3c(N)nc(N)nc3ccc2n1C(C)C | 0.025 µg/mL (≈ 0.0979 µM) | 0.22 nM | 0.0064 nM | 7.4 nM | 
Cc1cc2c3c(N)nc(N)nc3ccc2n1C | 0.1 µg/mL (≈ 0.44 µM) |  | 0.087 nM | 85 nM | 
COc1ccc(OC)c(Cc2cnc3nc(N)nc(N)c3c2C)c1 [PIRITREXIM] | > 10 µg/mL | 1.9 nM | 0.025 nM |  | IC50 [7]: 24 nM; IC50 [9]: 70 nM; IC50 [10]: 230 nM; IC50 [11]: 260 nM; IC50 [28]: 68 nM; IC50 [12]: 76 nM; Increase in life-span [29]: 0%; Increase in life-span [30]: 40%; Increase in life-span [31]: -5%; Infection score [32]: 3.27; No. of mice infected /total [33]: Number of mice infected to that of total number of mice ([…]/[…]); IC50 [22]: 21 nM; IC50 [23]: 55 nM; IC50 [24]: 48 nM; IC50 [25]: 30 nM
CC(C)c1cc2c(ccc3nc(N)nc(N)c32)[nH]1 | 0.05 µg/mL (≈ 0.207 µM) | 0.16 nM | 0.01 nM |  | 
CCC(CC)n1c(C(C)C)cc2c3c(N)nc(N)nc3ccc21 | > 0.1 µg/mL | < 0.05 nM | 0.0001 nM | 0.75 nM | 
